{"source": "paper PMC5665024", "about": "(Chemical research in toxicology, 2017)", "key": {"KF(exo-) binding to DNA": {"biological_target": "KF(exo-) binding to DNA (Escherichia coli, UniProt P00582, D355A/E357A)", "experiment": "Polymerase–DNA interaction, electrophoretic mobility shift assay, KF", "set-up": "species or system E. coli", "details": "native PAGE"}, "GM12878 cells": {"tested_on": "GM12878 cells", "experiment": "MTS assay of cell proliferation, GM12878", "type": "cell-based, human", "details": "Homo sapiens, 24 h, GM12878, 24 h incubation", "how_it_was_run": "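Lymphoblasts grown in RPMI 1640 with 15% FBS at 37 °C and 5% CO2. Plated at 5 × 10^3 per well, grown 24 h, then exposed 24 or 72 h to test compound alone or with 10 μM lignan inhibitor added. DMSO 0.2% final; vehicle controls. MTS/PMS in PBS pH 7.2 for 4 h at 37 °C; A492; cell-free background. Triplicate; normalized absorbance fitted for IC50 with 95% CI.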"}, "pol β": {"biological_target": "pol β (Homo sapiens, UniProt P06746)", "experiment": "Presteady-state burst kinetics", "type": "biochemical", "details": "modeling with a noncompetitive inhibition scheme (Figure S10)"}}}
{"smiles": "C=CCc1ccc(O)c(-c2ccc(O)c(CC=C)c2)c1", "note": "[HNL, 2-(4-hydroxy-3-prop-2-enyl-phenyl)-4-prop-2-enyl-phenol]", "values": [{"measurement": "inhibition of DNA binding to polymerase (EMSA)", "setting": "KF(exo-) binding to DNA", "value": "does not inhibit DNA binding"}, {"measurement": "EC50", "setting": "GM12878 cells; another study", "value": "> 100", "unit": "µM"}, {"measurement": "EC50", "setting": "GM12878 cells; one study", "value": "> 1000", "unit": "µM"}, {"measurement": "honokiol off rate constant", "setting": "pol β", "value": 0.16, "unit": "s⁻¹"}]}
